The source of these data is ChEMBL document CHEMBL4425094, “Novel Benzo[a]quinolizidine Analogs Induce Cancer Cell Death through Paraptosis and Apoptosis” (J Med Chem, 2016).

One may read the IC50 as the midpoint of a concentration-inhibition curve.

For test [1], the system named is MDA-MB-231. Nature of the test: Cytotoxicity against human MDA-MB-231 cells assessed as cell growth inhibition after 24 hrs by MTT assay. It is filed as functional, cell-based. As to conditions: MDA-MB-231, 24 h. In outline:
(§1)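 Cells seeded 24 h in RPMI 1640 + 10% FBS. RWPE-1 was kept in K-SFM with bovine pituitary extract and EGF. Cells then exposed to compounds for 24 h at 37 °C, 5% CO2, with DMSO vehicle and docetaxel as positive control. MTT added for 4 h, absorbance read at 570 nm. Triplicate runs, IC50 reported as mean of three experiments.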
Background: Tetrazolium dyes change colour on reduction, which living cells bring about.

The test system of test [2] is HeLa. Nature of the test: Cytotoxicity against human HeLa cells assessed as cell growth inhibition after 24 hrs by MTT assay. The class given is functional, cell-based. In outline: as §1
Test [3] has as its system K562. The test is described as follows: Cytotoxicity against human K562 cells assessed as cell growth inhibition after 24 hrs by MTT assay. It is filed as functional, cell-based. Particulars: K562, 24 h. In outline:
as §1

Test [4] has as its system PC-3. Nature of the test: Cytotoxicity against human PC3 cells assessed as cell growth inhibition after 24 hrs by MTT assay. The class given is functional, cell-based. As to conditions: PC-3, 24 h. An outline of the steps:
as §1

In test [5] the test system is DU-145. Nature of the test: Cytotoxicity against human DU145 cells assessed as cell growth inhibition after 24 hrs by MTT assay. It is filed as functional, cell-based. Particulars: DU-145, 24 h. In outline:
as §1

The subject of test [6] is MCF7. The test is described as follows: Cytotoxicity against human MCF7 cells assessed as cell growth inhibition after 24 hrs by MTT assay. The class given is functional, cell-based. Particulars: MCF7, 24 h. An outline of the steps: as §1
Test [7] has as its system RWPE-1. The test is described as follows: Cytotoxicity against human RWPE1 cells assessed as cell growth inhibition after 24 hrs by MTT assay. The class given is cell-based. Particulars: RWPE-1, 24 h. In outline: as §1

Consider `O[C@H]1C[C@@H](c2ccccc2)N2CCc3cc4c(cc3[C@@H]2C1)OCO4`, for which the IC50 in test [1], in test [2], in test [3], in test [4], in test [5] and in test [6] was above 20 µM each time. Further, the IC50 in test [7] was above 20 µM.
As for `COc1ccc([C@@H]2C[C@@H](O)C[C@H]3c4cc(OCc5ccccc5)c(OCc5ccccc5)cc4CCN23)cc1`, the half-inhibitory concentration (IC50) in test [1], in test [2], in test [3], in test [4], in test [5] and in test [6] was above 20 µM each time. Also, the half-maximal inhibitory concentration (IC50) in test [7] was above 20 µM.
Turning to `COc1ccc([C@@H]2C[C@H](O)C[C@H]3c4cc(OCc5cc(C)cc(C)c5)c(OCc5cc(C)cc(C)c5)cc4CCN23)cc1OC`, the concentration for half-maximal inhibition (IC50) in test [1], in test [2], in test [3], in test [4], in test [5] and in test [6] was above 20 µM each time. Further, in test [7], the IC50 is above 20 µM.
`C[C@@H]1CC(=O)C[C@H]2c3cc(OCc4ccc(Br)cc4)c(OCc4ccc(Br)cc4)cc3CCN12` (relative stereo): the IC50 in test [1], in test [2], in test [3], in test [4], in test [5] and in test [6] was above 20 µM in each case. In addition, in test [7], the IC50 was above 20 µM.
Turning to `C[C@@H]1CC(=O)C[C@H]2c3cc(OCc4ccc(C(C)(C)C)cc4)c(OCc4ccc(C(C)(C)C)cc4)cc3CCN12` (relative stereo), the IC50 in test [1], in test [2], in test [3], in test [4], in test [5] and in test [6] was above 20 µM in each case. The IC50 in test [7] is above 20 µM.
Regarding `C[C@@H]1C[C@@H](O)C[C@H]2c3cc(OCc4ccc(C(C)(C)C)cc4)c(OCc4ccc(C(C)(C)C)cc4)cc3CCN12`, the IC50 in test [1] turned out to be 3.25 µM; in test [2] it was 2.06 µM; in test [3] it was 2.04 µM; in test [4], 3.79 µM; in test [5], 2.22 µM; in test [6] it was 0.86 µM. Further, the half-inhibitory concentration (IC50) in test [7] is 1.91 µM.
Regarding `COc1ccc([C@@H]2CC(=O)C[C@H]3c4cc(OCc5ccccc5)c(OCc5ccccc5)cc4CCN23)cc1` (relative stereo), the half-maximal inhibitory concentration (IC50) in test [1], in test [2], in test [3], in test [4], in test [5] and in test [6] was above 20 µM in each case. The 50% inhibitory concentration (IC50) in test [7] was above 20 µM.
With `Cc1cc(C)cc(COc2cc3c(cc2OCc2cc(C)cc(C)c2)[C@@H]2CC(=O)C[C@@H](C)N2CC3)c1` (relative stereo), the half-maximal inhibitory concentration (IC50) in test [1], in test [2], in test [3], in test [4], in test [5] and in test [6] was above 20 µM each time. Besides, the IC50 in test [7] is above 20 µM.
For `COc1cc([C@@H]2C[C@@H](O)C[C@H]3c4cc(OCc5ccccc5)c(OCc5ccccc5)cc4CCN23)cc(OC)c1OC`, the concentration for half-maximal inhibition (IC50) in test [1], in test [2], in test [3], in test [4], in test [5] and in test [6] was above 20 µM in each case. For the same compound, the IC50 in test [7] was above 20 µM.
Take `O=C1C[C@@H](c2ccccc2)N2CCc3cc(OCc4ccccc4)ccc3[C@@H]2C1` (relative stereo): the half-maximal inhibitory concentration (IC50) in test [1], in test [2], in test [3], in test [4], in test [5] and in test [6] was above 20 µM in each case. The concentration for half-maximal inhibition (IC50) in test [7] is above 20 µM.
For the compound `O=C1C[C@@H](c2ccccc2)N2CCc3cc(OCc4ccccc4)c(OCc4ccccc4)cc3[C@@H]2C1` (relative stereo), the IC50 in test [1], in test [2], in test [3], in test [4], in test [5] and in test [6] was above 20 µM each time. Further, in test [7], the concentration for half-maximal inhibition (IC50) is above 20 µM.
Consider `COc1ccc([C@@H]2CC(=O)C[C@H]3c4cc(OCc5ccccc5)c(OCc5ccccc5)cc4CCN23)cc1OC` (relative stereo), for which the half-maximal inhibitory concentration (IC50) in test [1], in test [2], in test [3], in test [4], in test [5] and in test [6] was above 20 µM throughout. The concentration for half-maximal inhibition (IC50) in test [7] is above 20 µM.
Take `C[C@@H]1CC(=O)C[C@H]2c3cc(OCc4cccc(F)c4)c(OCc4cccc(F)c4)cc3CCN12`: the IC50 was 1.3 µM in test [1]; above 20 µM in test [2]; above 20 µM in test [3]; above 20 µM in test [4]; above 20 µM in test [5]; above 20 µM in test [6]. In test [7], the IC50 is above 20 µM.
`c1ccc(COc2cc3c(cc2OCc2ccccc2)[C@@H]2CCC[C@@H](c4ccccc4)N2CC3)cc1`: the IC50 in test [1], in test [2], in test [3], in test [4], in test [5] and in test [6] was above 20 µM each time. In test [7], the IC50 was above 20 µM.
Regarding `O[C@@H]1CCN2CCc3cc(OCc4ccccc4)c(OCc4ccccc4)cc3[C@@H]2C1` (relative stereo), the IC50 in test [1], in test [2], in test [3], in test [4], in test [5] and in test [6] was above 20 µM each time. Moreover, the IC50 in test [7] is above 20 µM.
Consider `C[C@@H]1CC(=O)C[C@H]2c3cc4c(cc3CCN12)OCO4` (relative stereo), for which the half-inhibitory concentration (IC50) in test [1], in test [2], in test [3], in test [4], in test [5] and in test [6] was above 20 µM each time. Also, the IC50 in test [7] is above 20 µM.
As to `COc1cc([C@@H]2CC(=O)C[C@H]3c4cc(OCc5ccccc5)c(OCc5ccccc5)cc4CCN23)cc(OC)c1OC` (relative stereo), the IC50 in test [1], in test [2], in test [3], in test [4], in test [5] and in test [6] was above 20 µM in each case. The IC50 in test [7] was above 20 µM.
For `O=[N+]([O-])c1ccc([C@@H]2C[C@@H](O)C[C@H]3c4cc(OCc5ccccc5)c(OCc5ccccc5)cc4CCN23)cc1`, the IC50 in test [1], in test [2], in test [3], in test [4], in test [5] and in test [6] was above 20 µM throughout. In addition, the IC50 in test [7] is above 20 µM.
On to `CCCCCC[C@@H]1C[C@H](O)C[C@H]2c3cc(OCc4ccccc4)c(OCc4ccccc4)cc3CCN12`, for which the IC50 in test [1], in test [2], in test [3], in test [4], in test [5] and in test [6] was above 20 µM throughout. Also, in test [7], the IC50 is above 20 µM.
Turning to `COc1ccc([C@@H]2C[C@@H](O)C[C@H]3c4cc(OCc5cc(F)cc(F)c5)c(OCc5cc(F)cc(F)c5)cc4CCN23)cc1OC`, the IC50 in test [1] was 1.3 µM; in test [2] it was 4.67 µM; in test [3], 3.92 µM; in test [4], 1.71 µM; in test [5] it was 3.96 µM; in test [6], 3.52 µM. Besides, the IC50 in test [7] was determined as 2.24 µM.
`O[C@H]1C[C@@H](c2ccccc2)N2CCc3cc(OCc4ccccc4)c(OCc4ccccc4)cc3[C@@H]2C1`: the half-maximal inhibitory concentration (IC50) in test [1], in test [2], in test [3], in test [4], in test [5] and in test [6] was above 20 µM in each case. Besides, in test [7], the half-maximal inhibitory concentration (IC50) was above 20 µM.
On to `COc1cc2c(cc1OC)[C@@H]1C[C@H](O)C[C@@H](c3ccccc3)N1CC2`, for which the IC50 in test [1], in test [2], in test [3], in test [4], in test [5] and in test [6] was above 20 µM each time. The 50% inhibitory concentration (IC50) in test [7] was above 20 µM.
As to `CCCCCCCCCCCCCCCCOc1cc2c(cc1OCCCCCCCCCCCCCCCC)[C@@H]1C[C@H](O)C[C@@H](C)N1CC2`, the IC50 in test [1], in test [2], in test [3], in test [4], in test [5] and in test [6] was above 20 µM throughout. In test [7], the IC50 is above 20 µM.
With `O=C1C[C@@H](c2ccccc2)N2CCc3cc(O)c(O)cc3[C@@H]2C1` (relative stereo), the half-maximal inhibitory concentration (IC50) in test [1], in test [2], in test [3], in test [4], in test [5] and in test [6] was above 20 µM throughout. Also, the IC50 in test [7] was above 20 µM.
